Assay results gathered from unrelated publications.
Compare with care: the assays were run in different laboratories.
FLT3 D835Y: Receptor-type tyrosine-protein kinase FLT3 (FLT3, Homo sapiens, UniProt P36888, D835Y)
FLT3 N841I: Receptor-type tyrosine-protein kinase FLT3 (FLT3, Homo sapiens, UniProt P36888, N841I)
FLT3 autoinhibited: Receptor-type tyrosine-protein kinase FLT3, autoinhibited (FLT3, Homo sapiens, UniProt P36888)
FLT3 D835V: Receptor-type tyrosine-protein kinase FLT3 (FLT3, Homo sapiens, UniProt P36888, D835V)
FLT3 K663Q: Receptor-type tyrosine-protein kinase FLT3 (FLT3, Homo sapiens, UniProt P36888, K663Q)
FLT3 R834Q: Receptor-type tyrosine-protein kinase FLT3 (FLT3, Homo sapiens, UniProt P36888, R834Q)
FLT3: Receptor-type tyrosine-protein kinase FLT3 (FLT3, Homo sapiens, UniProt P36888)
FLT3 D835H: Receptor-type tyrosine-protein kinase FLT3 (FLT3, Homo sapiens, UniProt P36888, D835H)

| Compound | target | read-out | technique | concentration | remaining binding |
| --- | --- | --- | --- | --- | --- |
| CCCCN(CCCC)C(=O)CN1C[C@@H](c2cc(OC)c3c(c2)OCO3)[C@H](C(=O)O)[C@H]1CC(C)(C)CCC | FLT3 D835Y | cell-free assay | competition with immobilised ligand | 1 µM | 75.2% |
| O=C(NCCCN1CCOCC1)c1ccc(Nc2ncc(Cl)c(-c3ccc(Cl)s3)n2)cc1 | FLT3 N841I | binding | competition with immobilised ligand | 1 µM | 0.6% |
| N[C@@H]1CCN(c2nccc(-c3cnn4ncccc34)n2)C1 | FLT3 N841I | binding | – | 1 µM | 79% |
| CS(=O)(=O)N1CCCC(NC(=O)[C@H](CCC2CCCCC2)NC(=O)c2ccc(CNC(=O)c3cnc4ccccn34)cc2)C1 (stereo partly shown) | FLT3 autoinhibited | cell-free assay | competition with immobilised ligand | 0.1 µM | 93% |
| F[C@@H]1CCN(c2nccc(-c3cnn4ncccc34)n2)C1 | FLT3 D835Y | binding | – | 1 µM | 61% |
| CO[C@H]1CC[C@H](CNc2ccc(S(=O)(=O)NC(=O)c3ccc(N4CCN(CC5=C(c6ccc(Cl)cc6)CC(C)(C)CC5)CC4)cc3Oc3cnc4[nH]ccc4c3)cc2[N+](=O)[O-])CC1 | FLT3 D835V | cell-free assay | competition with immobilised ligand | 1 µM | 100% |
| CN(C)c1nccc(-c2cnn3ncccc23)n1 | FLT3 K663Q | binding | – | 1 µM | 100% |
| COc1ccc2c(O[C@@H]3C[C@H]4C(=O)N[C@]5(C(=O)O)CC5/C=C\CCCCC[C@H](NC(=O)OC5CCCC5)C(=O)N4C3)cc(-c3csc(NC(=O)C(C)C)n3)nc2c1C (stereo partly shown) | FLT3 R834Q | cell-free assay | competition with immobilised ligand | 1 µM | 92% |
| O=C(c1ccc(Nc2nccc(-c3cc4ccccc4s3)n2)cc1)N1CCC(N2CCCC2)CC1 | FLT3 | binding | competition with immobilised ligand | 1 µM | 44% |
| COc1cnc(Nc2cccc(S(N)(=O)=O)c2)nc1N1CCN(c2ccccc2)CC1 | FLT3 D835Y | binding | competition with immobilised ligand | 1 µM | 61% |
| Cc1noc([C@H]2C[C@@H](c3ccc(C(F)(F)F)cc3)CN(C(=O)N3CCS(=O)(=O)C3)C2)n1 | FLT3 D835H | cell-free assay | competition with immobilised ligand | 1 µM | 100% |
| C[C@@H]1CCN(c2nccc(-c3cnn4ncccc34)n2)C1 | FLT3 D835Y | binding | – | 1 µM | 100% |
| CNC(=O)[C@@H]1CC[C@@H](n2c(-c3ccc4cnccc4c3)nc3ccc(C(=O)NCc4cccc(C(N)=O)c4)cc32)C1 | FLT3 R834Q | binding | competition with immobilised ligand | 1 µM | 100% |
| O=C(Nc1c[nH]nc1C(=O)NC1CCNCC1)c1cc(F)cc(F)c1 | FLT3 D835V | binding | competition with immobilised ligand | 1 µM | 100% |
| COc1ncc2cc3ccccc3nc2c1C#N | FLT3 autoinhibited | cell-free assay | competition with immobilised ligand | 5 µM | 100% |
| CCCOc1ccc([C@@H]2[C@@H](C(=O)O)[C@H](c3ccc4c(c3)OCO4)CN2CC(=O)Nc2c(CC)cccc2CC)cc1 | FLT3 N841I | cell-free assay | competition with immobilised ligand | 1 µM | 88% |
| O=C(NCCCN1CCOCC1)c1ccc(Nc2nccc(-c3cc4ccccc4s3)n2)cc1 | FLT3 D835V | binding | competition with immobilised ligand | 1 µM | 3.4% |

| Compound | target | read-out | technique | concentration | remaining binding |
| --- | --- | --- | --- | --- | --- |
| O=C(NCC1CCOCC1)c1n[nH]cc1NC(=O)c1c(F)cccc1F | FLT3 D835V | binding | competition with immobilised ligand | 1 µM | 100% |
| C[C@@H](c1ccc(-n2cnc3c(N)ncnc32)cc1)N1CCc2nn(C)c(Cc3ccccc3)c2C1=O | FLT3 D835Y | binding | competition with immobilised ligand | 0.1 µM | 100% |
| C=CC(=O)N1CCC(C(=O)NCC(=O)N2CCN(c3nc(-c4cnc(N)nc4C(F)F)nc(N4CCOCC4)n3)CC2)CC1 | FLT3 K663Q | binding | competition with immobilised ligand | 1 µM | 100% |
| c1cncc(-c2cccc(Nc3nccc(NC4CCCCC4)n3)c2)c1 | FLT3 K663Q | binding | competition with immobilised ligand | 10 µM | 1.1% |
| CN(C)c1nccc(-c2cnc3ncccn23)n1 | FLT3 | binding | – | 1 µM | 100% |
| Cc1cnc(Nc2ccc(C(=O)N3CCC(N4CCCC4)CC3)cc2)nc1-c1cc2ccccc2s1 | Receptor-type tyrosine-protein kinase FLT3 (FLT3, Homo sapiens, UniProt P36888, ITD) | binding | competition with immobilised ligand | 1 µM | 6.6% |
| C[C@@H]1CN(c2cc(-c3n[nH]c4ccc(OC5(C)CC5)cc34)ncn2)C[C@H](C)O1 | FLT3 K663Q | cell-free assay | competition with immobilised ligand | 0.1 µM | 100% |
| COc1cnc(Nc2cccc(S(N)(=O)=O)c2)nc1N1CCN(c2ccccc2)C(=O)C1 | FLT3 R834Q | binding | competition with immobilised ligand | 1 µM | 77% |
| c1cnn2ncc(-c3ccnc(N4CCC45COC5)n3)c2c1 | FLT3 | binding | – | 1 µM | 85% |
| O=C1CCc2cc(Nc3cc(OC4CCOCC4)c([N+](=O)[O-])cc3Cl)ccc2N1 | Receptor-type tyrosine-protein kinase FLT3 (FLT3, Homo sapiens, UniProt P36888, D835V/ITD) | cell-free assay | competition with immobilised ligand | 1 µM | 78% |
| Cc1cnn2ncc(-c3ccnc(N(C)C)n3)c2c1 | FLT3 D835H | binding | – | 1 µM | 100% |
| CCN1CCN(Cc2ccc(C(=O)Nc3ccc(C)c(Oc4ccc5c(c4)CC(=O)N5)c3)cc2C(F)(F)F)CC1 | FLT3 D835H | binding | competition with immobilised ligand | 1 µM | 100% |
| Nc1ncc2c(n1)-c1c([nH]c3ccc(C#CC4CC4)cc13)CCCC2 | FLT3 N841I | binding | competition with immobilised ligand | 1 µM | 89% |
| O=C(c1ccc(Nc2ncc(Cl)c(-c3cc4ccccc4s3)n2)cc1)N1CCC(N2CCCC2)CC1 | FLT3 D835Y | binding | competition with immobilised ligand | 1 µM | 3.7% |
| CN1CCN(c2ccc(Nc3nccc(-c4ccccc4)n3)cc2C(F)(F)F)CC1 | FLT3 D835V | binding | – | 10 µM | 0% |
| O=C(c1ccc(Nc2ncc(Cl)c(-c3ccc(Cl)s3)n2)cc1)N1CCC(N2CCCC2)CC1 | FLT3 autoinhibited | binding | competition with immobilised ligand | 1 µM | 1.8% |
| COc1ccnn2ncc(-c3ccnc(N(C)C)n3)c12 | FLT3 autoinhibited | binding | – | 1 µM | 78% |
